Data as given in ChEMBL document CHEMBL1154522, “Aryl sulfamates are broad spectrum inactivators of sulfatases: effects on sulfatases from various sources” (Bioorg Med Chem Lett, 2009).

Experiments:
[1] = system: Haliotis corrugata; experiment: Ratio of Kinact to Ki for abalone entrails type 8 recombinant sulfatase expressed in Escherichia coli by slow phase inactivation
[2] = system: Haliotis corrugata; experiment: Inhibition of abalone entrails type 8 recombinant sulfatase expressed in Escherichia coli by slow phase inactivation
[3] = system: Helix pomatia; experiment: Inhibition of Helix pomatia type H1 recombinant sulfatase expressed in Escherichia coli
Outline: (§1)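 Snail sulfatase incubated at pH 7 with 0–500 µM 3-nitrophenyl sulfamate; residual activity plotted semi-logarithmically against time, and pseudo-first-order rates replotted against inactivator concentration to fit Ki and kinact (E + I ⇌ E·I → E–P).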

[4] = system: Haliotis corrugata; experiment: Ratio of Kinact to Ki for abalone entrails type 8 recombinant sulfatase expressed in Escherichia coli by fast phase inactivation
[5] = target: Arylsulfatase (Pseudomonas aeruginosa (strain ATCC 15692 / PAO1 / 1C / PRS 101 / LMG12228)) (UniProt P51691); experiment: Ratio of Kinact to Ki for Pseudomonas aeruginosa recombinant arylsulfatase A expressed in Escherichia coli
[6] = system: Patella vulgata; experiment: Protection against inactivation in Patella vulgata type 5 recombinant sulfatase expressed in Escherichia coli assessed as ratio of residual enzyme activity to initial activity at 1 mM after 20 seconds using 4-nitrophenyl sulfate as substrate
Outline: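 Limpet sulfatase given 1 mM sulfamate at pH 7 with or without 79 mM 4-nitrophenyl sulfate; residual activity assayed 20 s after inactivator addition, expressed as vres/v0 against an untreated control.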

[7] = system: Haliotis corrugata; experiment: Inhibition of abalone entrails type 8 recombinant sulfatase expressed in Escherichia coli by fast phase inactivation
[8] = system: Helix pomatia; experiment: Ratio of Kinact to Ki for Helix pomatia type H1 recombinant sulfatase expressed in Escherichia coli; outline: as §1
[9] = target: Arylsulfatase (Pseudomonas aeruginosa (strain ATCC 15692 / PAO1 / 1C / PRS 101 / LMG12228)) (UniProt P51691); experiment: Inhibition of Pseudomonas aeruginosa recombinant arylsulfatase A expressed in Escherichia coli
[10] = system: Patella vulgata; experiment: Inhibition of Patella vulgata type 5 recombinant sulfatase expressed in Escherichia coli
Outline: (§2)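 Limpet sulfatase at pH 7 with 0–12.5 mM sulfamate; semi-logarithmic plots of residual activity over time, inactivation rates replotted against concentration to give Ki and kinact.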

[11] = system: Patella vulgata; experiment: Ratio of Kinact to Ki for Patella vulgata type 5 recombinant sulfatase expressed in Escherichia coli; outline: as §2
[12] = system: Haliotis corrugata; experiment: Protection against inactivation in abalone entrails type 8 recombinant sulfatase expressed in Escherichia coli assessed as ratio of residual enzyme activity to initial activity at 0.5 mM after 25 seconds using 4-nitrophenyl sulfate as substrate
Outline: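 Abalone sulfatase given 0.5 mM sulfamate at pH 7 with or without 30 mM 4-nitrophenyl sulfate; residual activity assayed 25 s after inactivator addition, expressed as vres/v0 against an untreated control.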

[13] = system: Haliotis corrugata; experiment: Activity at abalone entrails type 8 recombinant sulfatase expressed in Escherichia coli
[14] = system: Haliotis corrugata; experiment: Ratio of Vmax/Km for abalone entrails type 8 recombinant sulfatase expressed in Escherichia coli
[15] = system: Haliotis corrugata; experiment: Activity at abalone entrails type 8 recombinant sulfatase expressed in Escherichia coli assessed per mg of protein
Outline: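 Crude limpet or abalone enzyme hydrolysing potassium 4-nitrophenyl sulfate; 4-nitrophenol release read at 410 nm; 10 mM α-cyclodextrin added to raise sensitivity (Δε410 14400 M−1 cm−1 at pH 7); Vmax per mg protein, Km in mM.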

[16] = system: Helix pomatia; experiment: Activity at Helix pomatia type H1 recombinant sulfatase expressed in Escherichia coli assessed per mg of protein
Outline: (§3)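 Hydrolysis of potassium 4-nitrophenyl sulfate followed by release of 4-nitrophenol; Vmax is expressed per mg protein and Km in mM; Vmax/Km is derived from these.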

[17] = system: Helix pomatia; experiment: Activity at Helix pomatia type H1 recombinant sulfatase expressed in Escherichia coli; outline: as §3
[18] = target: Arylsulfatase (Pseudomonas aeruginosa (strain ATCC 15692 / PAO1 / 1C / PRS 101 / LMG12228)) (UniProt P51691); experiment: Ratio of Vmax/Km for Pseudomonas aeruginosa recombinant arylsulfatase A expressed in Escherichia coli; outline: as §3
[19] = system: Helix pomatia; experiment: Ratio of Vmax/Km for Helix pomatia type H1 recombinant sulfatase expressed in Escherichia coli; outline: as §3
[20] = system: Patella vulgata; experiment: Activity at Patella vulgata type 5 recombinant sulfatase expressed in Escherichia coli

Chain of Arylsulfatase (Pseudomonas aeruginosa (strain ATCC 15692 / PAO1 / 1C / PRS 101 / LMG12228)) (P51691 whole entry): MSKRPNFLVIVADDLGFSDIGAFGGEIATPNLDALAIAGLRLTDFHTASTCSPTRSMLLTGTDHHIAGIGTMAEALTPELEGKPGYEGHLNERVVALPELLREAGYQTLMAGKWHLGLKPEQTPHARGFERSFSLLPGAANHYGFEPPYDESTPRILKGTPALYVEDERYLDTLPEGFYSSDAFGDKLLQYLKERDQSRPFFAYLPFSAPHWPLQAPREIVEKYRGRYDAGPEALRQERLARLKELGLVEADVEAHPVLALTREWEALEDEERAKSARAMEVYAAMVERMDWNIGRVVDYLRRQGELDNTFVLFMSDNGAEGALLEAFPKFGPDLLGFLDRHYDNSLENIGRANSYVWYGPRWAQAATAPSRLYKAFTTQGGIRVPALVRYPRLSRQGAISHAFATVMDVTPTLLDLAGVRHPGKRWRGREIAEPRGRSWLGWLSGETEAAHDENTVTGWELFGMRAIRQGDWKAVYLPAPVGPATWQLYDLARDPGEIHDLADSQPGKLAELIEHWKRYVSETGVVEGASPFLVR

| SMILES | Ratio [1] [s⁻¹ mM⁻¹] | T1/2 [2] [s] | T1/2 [3] [s] | Ratio [4] [s⁻¹ mM⁻¹] | Ratio [5] [s⁻¹ mM⁻¹] | Ratio [6] | T1/2 [7] [s] | Ratio [8] [s⁻¹ mM⁻¹] | T1/2 [9] [s] | T1/2 [10] [s] | Ratio [11] [s⁻¹ mM⁻¹] | Ratio [12] | Km [13] [mM] | Vmax/Km [14] | Vmax [15] [mmol/min/mg] | Vmax [16] [mmol/min/mg] | Km [17] [mM] | Vmax/Km [18] | Vmax/Km [19] | Km [20] [mM] |
| --- | --- | --- | --- | --- | --- | --- | --- | --- | --- | --- | --- | --- | --- | --- | --- | --- | --- | --- | --- | --- |
| NS(=O)(=O)Oc1cccc([N+](=O)[O-])c1 | 0.0005 | 257 | 17 | 0.043 | 480 | 0.91 | 10 | 1.19 | 11 | 18 | 0.038 | 1.01 | – | – | – | – | – | – | – | – |
| O=[N+]([O-])c1ccc(OS(=O)(=O)O)cc1 | – | – | – | – | – | – | – | – | – | – | – | – | 10.2 | 0.066 | 0.68 | 0.319 | 2.03 | 7900 | 0.157 | 10 |
